This passage reports Tm and folding enthalpy results from the array DNA melting data of Ke et al. (doi:10.1101/2024.01.08.574731).

Series [1] is described as follows: melting temperature; fluorescence melt of hairpins on a sequencing array, two-state fit, raised by 9.35 °C to match UV melts. The conditions noted are these: sodium 0.088 M. The essentials: (§1)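 Hairpins were imaged by Cy3 fluorescence on a sequenced MiSeq flow cell with annealed Cy3 and quencher oligos, in 50 mM Na-HEPES pH 8.0, 25 mM NaCl, in 2.5 °C steps up to 60 °C. Bootstrapped two-state fits of normalised signals gave melting temperature and folding enthalpy. Four replicates were combined by inverse variance, and fitted temperatures were raised by 9.35 °C to match UV melts.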

Series [2] is described as follows: folding enthalpy; higher = less favourable; fluorescence melt of hairpins on a sequencing array, two-state fit. The conditions noted are these: sodium 0.088 M. In a few lines: as §1

As to GAGTCGGAAACGACTC ((((((....)))))), the Tm in series [1] amounted to 65.9 °C. Besides, the folding enthalpy in series [2] is -37.5 kcal/mol.
As for GCGCGGCGAAAGCGGAGC ((.(.((....)).).)), the Tm in series [1] was 60.4 °C. In series [2], the folding enthalpy was -22.5 kcal/mol.
On the same counts, the results for CCTAGGAAACTAGG (((((....))))) are 41.2 °C and -25.4 kcal/mol.
Take GATCATGTAATGATC ((((((...)))))): the Tm in series [1] worked out at 57.4 °C. In series [2], the folding enthalpy was -39.8 kcal/mol.
As to GGTTTTCGAAAGAATACC (((.(((....))).))), the Tm in series [1] amounted to 42.3 °C. In addition, the folding enthalpy in series [2] is -30.8 kcal/mol.
In the case of GACCTAGGAAACTAGGTC (((((((....))))))), the Tm in series [1] amounted to 60.5 °C. Moreover, in series [2], the folding enthalpy is -42 kcal/mol.
Consider GTTAACGAAAGTTAAAAC ((((((....)))..))), for which, in series [1], the Tm turned out to be 30.2 °C. Moreover, the folding enthalpy in series [2] is -9.6 kcal/mol.
On to GATCCACAAGTGGATC ((((((....)))))), for which, in series [1], the Tm is 57.9 °C. For the same sequence, in series [2], the folding enthalpy is -38.6 kcal/mol.
On the same counts, the results for GCGTTCACACGC ((((....)))) are 52.8 °C and -22.6 kcal/mol.
For the sequence GCCGCCGCGAAAGCGGGC (((..(((....)))))), the Tm in series [1] turned out to be 64 °C. The folding enthalpy in series [2] was -5.71 kcal/mol.
Turning to GCGTCGCGAAAGCCATGC ((.(.((....)).).)), the Tm in series [1] worked out at 41.5 °C. For the same sequence, the folding enthalpy in series [2] is -16.2 kcal/mol.
In the same order, the values of GGAGACCCGAAAGGGTCC (((..(((....)))))) are 47.6 °C and -7.91 kcal/mol.
Take GCCGAAGGAAACTTCAGC ((.((((....)))).)): the Tm in series [1] was 32.9 °C. Further, in series [2], the folding enthalpy is -11.7 kcal/mol.
On the same counts, the results for GATCAGCAACTGATC ((((((...)))))) are 45.6 °C and -33.8 kcal/mol.
Consider GCGGACGAAAGTCATCGC ((((((....)))..))), for which, in series [1], the Tm stood at 50.1 °C. Moreover, the folding enthalpy in series [2] is -25.7 kcal/mol.
In the same order, the values of GATCGGAAAACCGATC ((((((....)))))) are 51.2 °C and -35.5 kcal/mol.
On the same counts, the results for TAACTGAAAAGTTA (((((....))))) are 29.4 °C and -9.74 kcal/mol.
In the same order, the values of GTGACGCCGAAAGGCCAC (((..(((....)))))) are 45.2 °C and -11.8 kcal/mol.
GTAATGGAAACATTAC ((((((....)))))): in series [1], the Tm amounted to 46.7 °C. Further, the folding enthalpy in series [2] was -31.7 kcal/mol.
For GGGCGACGAAAGTCTCCC (((.(((....))).))), the Tm in series [1] was determined as 53.6 °C. Also, the folding enthalpy in series [2] is -43.2 kcal/mol.
Consider GAAGGAGAAATCCTTC ((((((....)))))), for which the Tm in series [1] turned out to be 46.3 °C. Further, the folding enthalpy in series [2] was -26.8 kcal/mol.
On the same counts, the results for GGAGGCGAAAGCCGATCC ((((((....)))..))) are 51.8 °C and -9.71 kcal/mol.
In the same order, the values of GGTAAAGGAAACTTTACC (((((((....))))))) are 52.1 °C and -47.8 kcal/mol.
On to GTTGTCGAAAGACCAAAC ((((((....)))..))), for which, in series [1], the Tm stood at 26 °C. In addition, the folding enthalpy in series [2] was -10.6 kcal/mol.
With GATCCAAGATTGGATC ((((((....)))))), the Tm in series [1] is 50.3 °C. Besides, in series [2], the folding enthalpy was -40 kcal/mol.
In the same order, the values of GATCGACGTTCGATC ((((((...)))))) are 50 °C and -40.8 kcal/mol.
As for GTTGCCGCGAAAGCGAAC (((..(((....)))))), in series [1], the Tm amounted to 35.6 °C. Also, the folding enthalpy in series [2] is -12.6 kcal/mol.
On the same counts, the results for CCCAAGAAATTGGG (((((....))))) are 45.3 °C and -17.3 kcal/mol.
On the same counts, the results for GGGCTAGGAAACTAGTCC ((.((((....)))).)) are 52.4 °C and -37.6 kcal/mol.
Turning to GGAACCGAAAGGTGGTCC ((((((....)))..))), in series [1], the Tm stood at 35.4 °C. Moreover, the folding enthalpy in series [2] is -14.7 kcal/mol.
On the same counts, the results for GCTTTGCGAAAGCGTAGC (((..((....))..))) are 37.2 °C and -19.6 kcal/mol.
As to GATCCGTGATCGGATC ((((((....)))))), the Tm in series [1] amounted to 58.6 °C. The folding enthalpy in series [2] is -32.1 kcal/mol.
GCGTTGCGAAAGCTGCGC (((..((....))..))): the Tm in series [1] was found to be 65.1 °C. In series [2], the folding enthalpy was -36.3 kcal/mol.
In the same order, the values of GAATGTGGAAACATGTTC (((..((....))..))) are 31.4 °C and -18.7 kcal/mol.
On the same counts, the results for GACTCAGGAAACTGGGTC (((.(((....))).))) are 49.2 °C and -37.8 kcal/mol.
On the same counts, the results for GATCGCTGGGGCGATC ((((((....)))))) are 69.1 °C and -32.2 kcal/mol.
As to GATCGGGTCTCCGATC ((((((....)))))), in series [1], the Tm worked out at 59.1 °C. For the same sequence, the folding enthalpy in series [2] was -41.2 kcal/mol.
